RORa inhibitor = inhibitors of human nuclear receptor RORA | AID 561 | actives 0.43% (n = 65,000) | P35398 | CHO-K1 Gal4-RORA LBD luciferase reporter, luminescence | inhibition, % at 10 µM;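 active means inhibition above the mean of all tested compounds plus 3 SD, cut at about 52% in these data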
Target sequence (P35398 whole entry, looked up, the tested form may be a part): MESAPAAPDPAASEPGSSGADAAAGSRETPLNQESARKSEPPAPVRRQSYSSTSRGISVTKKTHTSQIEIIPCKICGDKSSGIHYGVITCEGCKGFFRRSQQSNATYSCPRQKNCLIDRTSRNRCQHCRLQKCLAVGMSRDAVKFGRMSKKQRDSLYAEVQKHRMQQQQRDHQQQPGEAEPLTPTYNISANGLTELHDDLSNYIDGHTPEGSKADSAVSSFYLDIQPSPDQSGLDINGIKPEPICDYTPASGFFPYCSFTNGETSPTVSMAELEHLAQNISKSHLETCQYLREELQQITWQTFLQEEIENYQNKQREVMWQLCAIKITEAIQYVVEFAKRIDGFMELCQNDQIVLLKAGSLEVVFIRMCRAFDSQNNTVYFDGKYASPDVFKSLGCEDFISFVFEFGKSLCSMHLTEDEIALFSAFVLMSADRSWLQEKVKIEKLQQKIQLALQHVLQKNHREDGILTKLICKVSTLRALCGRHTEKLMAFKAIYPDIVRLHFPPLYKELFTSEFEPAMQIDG
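Test system: CHO-K1 cells with Gal4-hRORA LBD fusion and pG5-luc reporter / Compound: single concentration per compound, 10 µM final / Schedule: 20 h compound treatment, 37 °C / Signal: luminescence from basal luciferase reporter expression / Read-out: % inhibition / Control set: mock-transfected cells as 100%, +RORA DMSO cells as 0% / Replicates: tested once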
Hits are given with their value; - = inactive. Shown is part of a subset that was picked to be rich in hits.

SMILES	RORa inhibitor
CN(C)CCCN1C(=O)C(O)=C(C(=O)c2cccs2)C1c1ccccn1 (stereo not drawn)	-
CCOC(=O)c1[nH]c(C)c(C(=O)Nc2ccc(F)cc2)c1C	-
CC1(C)CC(=O)C=C(Nc2ccc(S(N)(=O)=O)cc2)C1	-
O=C(Nc1ccc2oc(=O)ccc2c1)c1ccco1	-
CCOC(=O)c1[nH]c(C)c(C(=O)Nc2ccccc2F)c1C	-
COc1cccc(C(=O)Nc2ccccc2N2CCCC2)c1	-
Cn1cccc1Cc1nnc(SCC(=O)Nc2ccc(F)cc2)n1CCc1ccccc1	-
CN(C)S(=O)(=O)c1ccc(NC(=O)c2ccccn2)cc1	-
CC(=O)Nc1ccccc1OCc1nnc(-c2cccs2)o1	-
CSCC[C@H](NC(=O)OC(C)(C)C)C(=O)N1CCC(C(=O)N[C@H](C(=O)O)C(C)C)CC1	-
CC1(C)NC(=O)N(CC(O)COc2ccc(N3C(=O)c4ccccc4C3=O)cc2)C1=O (stereo not drawn)	-
COC(=O)Cc1cnc(NC(=O)C2C3CCC(C3)C2C(=O)O)s1 (stereo not drawn)	-
Cc1ccc2c(c1)nnn2C1CCN(S(=O)(=O)c2ccc(C(=O)N3C(C)CCCC3C)cc2)CC1 (stereo not drawn)	63
Cn1c(SCc2ccccc2Cl)nnc1-c1cnccn1	-
Cc1ccc2nc(-c3ccccc3)cn2c1	89.1
COc1cccc(C(=O)c2sc(NC(C)C)nc2N)c1	57
Cc1cc(-n2c(C)cc(C(=O)CSc3ncnc4ccccc34)c2C)no1	64
C=CCOC(=O)c1sc(NC(=O)c2ccco2)nc1C	-
CC(C)CCn1nnnc1C(c1ccc(F)cc1)N1CCN(C(=O)c2ccco2)CC1 (stereo not drawn)	-
c1ccc(CC2CCN(Cc3nc(-c4ccccc4)no3)CC2)cc1	-
CC(C)C(=O)Nc1ccc2c(c1)C(=O)N(CCC(=O)O)C2=O	-
COc1ccc(N2CCN(Cc3nc4c(c(=O)[nH]c(=O)n4C)n3Cc3cccc(Cl)c3)CC2)cc1	-
OC(CCN1CCOCC1)(c1ccc(Cl)cc1)C1CCCCC1 (stereo not drawn)	-
COC(=O)C1=C(CN2CCCc3ccccc32)NC(=O)NC1c1ccc(F)cc1 (stereo not drawn)	77.6
CCOC(=O)N1CCC(NC(=O)Cn2ncn3c(cc4sc(CC)cc43)c2=O)CC1	-
SMILES	RORa inhibitor
COCCn1nnnc1C(c1ccc(OC)cc1)N1CCN(c2ccccc2F)CC1 (stereo not drawn)	-
COc1ccc(CNC(=O)CN(CC2CCCO2)C(=O)CNS(=O)(=O)c2ccc(F)cc2)cc1 (stereo not drawn)	-
COc1ccc(C(=O)Nc2cc(C)on2)cc1	-
CC1CCc2c(sc3nc(SCc4nc(-c5ccccc5)no4)n(C)c(=O)c23)C1 (stereo not drawn)	-
Cc1cccc(C)c1OCC(=O)NCc1nnc(SCC(=O)NC2CCCCC2)n1C	-
O=C(Nc1ccc(N2CCOCC2)c(Cl)c1)c1ncn[nH]1	-
Clc1ccc(-n2ncc3c(N4CCCCCC4)ncnc32)cc1	68.3
O=C(c1ccccc1)c1ccc(N2CCOCC2)c(F)c1	-
Cc1c(C(=O)N2CCOCC2)sc2nc(-c3ccccc3)cn12	-
Cc1ccc(NC(=O)Cn2nc(C)c3ccccc3c2=O)cc1F	-
Cn1nc(CC(=O)Nc2ccc(N3CCN(C(=O)OC(C)(C)C)CC3)cc2)c2ccccc2c1=O	85.9
Cc1nnc(C)n1/N=C/C=C/c1ccccc1	-
CCN(CC)c1ccc(NC(=O)c2ccccc2F)cc1	-
CCCCC(=O)Nc1ccc(N2CCN(C(=O)CC)CC2)cc1	-
COc1ccc(OC)c(N/C(C)=C/C(=O)c2ccc(C)o2)c1	-
Cc1cc(NC(=O)C2CCN(S(=O)(=O)Cc3ccccc3)CC2)ccc1-n1cnnn1	-
Cc1ccc(-c2nnc(SCC(=O)Nc3ccccc3F)o2)cc1	63.2
COc1ccc(CCn2nnnc2C(C(C)C)N2CCN(c3ncccn3)CC2)cc1OC (stereo not drawn)	-
COc1ccc(-n2nnc3c(SCC(=O)NCc4ccco4)ncnc32)cc1	-
O=C(CSc1nnnn1C1CC2CCC1C2)Nc1ccnc2ccccc12 (stereo not drawn)	84.6
O=C(/C=C/Nc1ccc(F)c(Cl)c1)c1ccco1	-
Cn1nnnc1Sc1nc(-c2cccnc2)nc2ccccc12	-
COc1ccc(Oc2ccc(S(=O)(=O)N3CCCCC3)cc2S(=O)(=O)N2CCCCC2)cc1	-
O=C(Nc1ccccc1)NC1(C(=O)N2CCN(c3ncccn3)CC2)CCCCC1	-
C/C(=N\O)c1ccc2c3c([nH]c2c1)CCCC3	-
SMILES	RORa inhibitor
Cc1cccc2c1NC(C)CC2C (stereo not drawn)	-
COc1ccccc1N1CCN(CC(=O)Nc2ccc(C)c(F)c2)CC1	-
COc1ccc(-n2c(SCCC(=O)O)nnc2-c2ccncc2)cc1	-
CCN(CC)C(=O)COc1ccc(-c2ccccc2)cc1	-
CCOC(=O)C1=C(C)NC(=O)NC1c1ccc(NC(C)=O)cc1 (stereo not drawn)	-
Cc1cc(/C=N/n2cnnc2)c(C)n1-c1ccc(OCc2ccccc2F)cc1	62
Cc1cccc(-n2ncc3c(N4CCC5(CC4)OCCO5)ncnc32)c1	-
Cc1ccc(C(=O)/C=C/Nc2ccccn2)cc1	90
CCOC(=O)c1oc2ccccc2c1NC(=O)c1cc(OC)cc(OC)c1	-
Cc1cc2ccccc2c(=O)n1CC(=O)Nc1ccc2c(c1)OCO2	-
Cc1cccn2cc(-c3ccccc3)nc12	-
CCN1CCN(C(=O)C2c3cc(OC)c(OC)cc3C(=O)N(C)C2c2ccc(SC)cc2)CC1 (stereo not drawn)	-
O=C(/C=C\Nc1ccccn1)c1ccc(Cl)cc1	63.8
Clc1ccc(-n2ncc3c(NCC4CCCO4)ncnc32)cc1 (stereo not drawn)	-
O=C(c1ccccc1)C(CCC(CN1CCOCC1)C(=O)c1ccccc1)CN1CCOCC1 (stereo not drawn)	56
Nc1c(Br)cc2oc(-c3ccccc3)nc2c1Br	-
O=C(NCCOc1ccccc1)c1ccc2c(c1)OCO2	63
O=c1ccc2cc3c([nH]c4ccc(Br)cc43)oc-2c1O	-
Cc1cccc(OCC(O)CN2CCN(C3CCCCC3)CC2)c1 (stereo not drawn)	-
Brc1ccc(-c2nc(-c3ccccc3)no2)o1	-
CC1CN(c2ncnc3c2cnn3-c2ccc(Cl)cc2)CC(C)O1 (stereo not drawn)	-
CC1(C)CC(=O)c2cc(OCC(=O)NCCN3CCCc4ccccc43)ccc2O1	-
Cc1[nH]c2ccc(-c3nnc(SCC(=O)c4ccccc4F)o3)cc2c1C	-
CCOc1cccc(-c2nnc3n2N=C(c2cc(OC)ccc2OC)CS3)c1	-
CS(=O)(=O)N(CC(=O)NCC1CCCO1)c1ccc(F)c(Cl)c1 (stereo not drawn)	-
SMILES	RORa inhibitor
O=C(Nc1sc2c(c1C(=O)O)CCCCC2)c1ccco1	-
COc1ccc(C2(O)CCN(Cc3nnnn3Cc3ccc(F)cc3)CC2)cc1	-
Cc1nc(NC(C)c2ccccc2)c2oc3ccccc3c2n1 (stereo not drawn)	58
O=C1Nc2ccc(S(=O)(=O)NCCC3=CCCCC3)c3cccc1c23	-
O=C(CSc1nc2sc3c(c2c(=O)[nH]1)CCCC3)NCCO	-
Cc1nc(NC(=O)C2CC3CCCC(C2)C3=O)sc1C (stereo not drawn)	-
CCCCS(=O)(=O)/C=C\C=C/S(=O)(=O)CCCC	91
O=C(Nc1ccc(Cl)cn1)c1cccc(F)c1	-
CCn1c(SCC(=O)c2c(N)n(C)c(=O)n(C)c2=O)nc2sc(C)c(C)c2c1=O	-
C=CS(=O)(=O)c1ccc(Oc2ccc(S(=O)(=O)C=C)cc2)cc1	94.5
O=C(OCc1nnc(-c2ccccc2)o1)c1ccc(S(=O)(=O)NCc2ccco2)cc1	-
c1ccc(CCCc2nc(-c3ccccn3)no2)cc1	-

Screens as filed in PubChem BioAssay.
